Measured values from ChEMBL document CHEMBL3352487, “Synthesis, antibacterial activity, and biological evaluation of formyl hydroxyamino derivatives as novel potent peptide deformylase inhibitors against drug-resistant bacteria” (Eur J Med Chem, 2014).
Values after ≈ are worked out from the molar mass of the structure shown.

Key:
Format in all cases: functional
Staphylococcus aureus [1] = assay: Antimicrobial activity against Staphylococcus aureus after 24 hrs by broth microdilution method
Procedure, shortened: (§1)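 Broth microdilution following NCCLS M7-A4; ATCC strains and clinical isolates from a provincial hospital.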

Staphylococcus aureus [2] = assay: Antimicrobial activity against methicillin-susceptible Staphylococcus aureus after 24 hrs by broth microdilution method; procedure, shortened: as §1
Staphylococcus aureus [3] = assay: Antimicrobial activity against methicillin-resistant Staphylococcus aureus after 24 hrs by broth microdilution method
Procedure, shortened: (§2)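 Broth microdilution following NCCLS M7-A4, using ATCC strains and clinical isolates from a provincial hospital.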

[4] = test system: Staphylococcus epidermidis; assay: Antimicrobial activity against Staphylococcus epidermidis after 24 hrs by broth microdilution method; procedure, shortened: as §1
Escherichia coli [5] = assay: Antimicrobial activity against Escherichia coli isolate 1 after 24 hrs by broth microdilution method; settings: isolate 1, 24 h; procedure, shortened: as §1
Escherichia coli [6] = assay: Antimicrobial activity against Escherichia coli isolate 2 after 24 hrs by broth microdilution method; settings: isolate 2, 24 h; procedure, shortened: as §1
[7] = test system: Staphylococcus epidermidis; assay: Antimicrobial activity against methicillin-resistant Staphylococcus epidermidis after 24 hrs by broth microdilution method; procedure, shortened: as §2
[8] = test system: Staphylococcus epidermidis; assay: Antimicrobial activity against methicillin-susceptible Staphylococcus epidermidis after 24 hrs by broth microdilution method; procedure, shortened: as §1
Enterococcus faecalis = assay: Antimicrobial activity against Enterococcus faecalis after 24 hrs by broth microdilution method; procedure, shortened: as §1
Moraxella catarrhalis = assay: Antimicrobial activity against Moraxella catarrhalis after 24 hrs by broth microdilution method; procedure, shortened: as §1
Streptococcus pneumoniae = assay: Antimicrobial activity against penicillin-resistant Streptococcus pneumoniae after 24 hrs by broth microdilution method; procedure, shortened: as §2

CCCC[C@H](CN(O)C=O)C(=O)N1CC=C[C@H]1C(=O)N1CCOCC1
MIC (Staphylococcus aureus [1]): > 64 µg/mL | MIC (Staphylococcus aureus [2]): > 64 µg/mL | MIC (Staphylococcus aureus [3]): 32 µg/mL (≈ 90.5 µM) | MIC [4]: > 64 µg/mL | MIC (Escherichia coli [5]): > 64 µg/mL | MIC (Escherichia coli [6]): > 64 µg/mL

CCCC[C@H](CN(O)C=O)C(=O)N1C[C@@H](F)C[C@H]1C(=O)Nc1ncc(C)s1
MIC (Staphylococcus aureus [1]): 8 µg/mL (≈ 20 µM) | MIC (Staphylococcus aureus [2]): 8 µg/mL (≈ 20 µM) | MIC (Staphylococcus aureus [3]): 8 µg/mL (≈ 20 µM) | MIC [7]: 8 µg/mL (≈ 20 µM) | MIC [8]: 4 µg/mL (≈ 9.99 µM) | MIC (Enterococcus faecalis): > 16 µg/mL | MIC (Moraxella catarrhalis): 0.25 µg/mL (≈ 0.624 µM) | MIC (Streptococcus pneumoniae): 0.06 µg/mL (≈ 0.15 µM)

CCCC[C@H](CN(O)C=O)C(=O)N1CC=C[C@H]1C(=O)Nc1ccc(Cl)cc1
MIC (Staphylococcus aureus [1]): 8 µg/mL (≈ 20.3 µM) | MIC (Staphylococcus aureus [2]): 2 µg/mL (≈ 5.08 µM) | MIC (Staphylococcus aureus [3]): 1 µg/mL (≈ 2.54 µM) | MIC [4]: 4 µg/mL (≈ 10.2 µM) | MIC (Escherichia coli [5]): > 64 µg/mL | MIC (Escherichia coli [6]): > 64 µg/mL

O=CN(O)C[C@@H](CC1CCCC1)C(=O)N1CC=C[C@H]1C(=O)N1CCOCC1
MIC (Staphylococcus aureus [1]): 64 µg/mL (≈ 169 µM) | MIC (Staphylococcus aureus [2]): 64 µg/mL (≈ 169 µM) | MIC (Staphylococcus aureus [3]): 32 µg/mL (≈ 84.3 µM) | MIC [4]: 64 µg/mL (≈ 169 µM) | MIC (Escherichia coli [5]): > 64 µg/mL | MIC (Escherichia coli [6]): > 64 µg/mL

C=C1C[C@@H](C(=O)N2CCOCC2)N(C(=O)[C@H](CCCC)CN(O)C=O)C1
MIC (Staphylococcus aureus [1]): 4 µg/mL (≈ 10.9 µM) | MIC (Staphylococcus aureus [2]): 64 µg/mL (≈ 174 µM) | MIC (Staphylococcus aureus [3]): 4 µg/mL (≈ 10.9 µM) | MIC [4]: 8 µg/mL (≈ 21.8 µM) | MIC (Escherichia coli [5]): > 64 µg/mL | MIC (Escherichia coli [6]): > 64 µg/mL

CCCC[C@H](CN(O)C=O)C(=O)N1CC=C[C@H]1C(=O)Nc1ccc([N+](=O)[O-])cc1
MIC (Staphylococcus aureus [1]): 0.5 µg/mL (≈ 1.24 µM) | MIC (Staphylococcus aureus [2]): 2 µg/mL (≈ 4.95 µM) | MIC (Staphylococcus aureus [3]): 0.5 µg/mL (≈ 1.24 µM) | MIC [4]: 0.5 µg/mL (≈ 1.24 µM) | MIC (Escherichia coli [5]): > 64 µg/mL | MIC (Escherichia coli [6]): 32 µg/mL (≈ 79.1 µM)

C=C1C[C@@H](C(=O)Nc2ccc(F)cc2)N(C(=O)[C@H](CCCC)CN(O)C=O)C1
MIC (Staphylococcus aureus [1]): 0.5 µg/mL (≈ 1.28 µM) | MIC (Staphylococcus aureus [2]): 2 µg/mL (≈ 5.11 µM) | MIC (Staphylococcus aureus [3]): 0.25 µg/mL (≈ 0.639 µM) | MIC [4]: 0.5 µg/mL (≈ 1.28 µM) | MIC (Escherichia coli [5]): 64 µg/mL (≈ 163 µM) | MIC (Escherichia coli [6]): 64 µg/mL (≈ 163 µM)

CCCC[C@H](CN(O)C=O)C(=O)N1CC=C[C@H]1C(=O)Nc1nnc(C(F)(F)F)s1
MIC (Staphylococcus aureus [1]): 32 µg/mL (≈ 73.5 µM) | MIC (Staphylococcus aureus [2]): 16 µg/mL (≈ 36.7 µM) | MIC (Staphylococcus aureus [3]): 8 µg/mL (≈ 18.4 µM) | MIC [4]: 16 µg/mL (≈ 36.7 µM) | MIC (Escherichia coli [5]): > 64 µg/mL | MIC (Escherichia coli [6]): > 64 µg/mL

CCCC[C@H](CN(O)C=O)C(=O)N1CC=C[C@H]1C(=O)Nc1ccccc1
MIC (Staphylococcus aureus [1]): 4 µg/mL (≈ 11.1 µM) | MIC (Staphylococcus aureus [2]): 8 µg/mL (≈ 22.3 µM) | MIC (Staphylococcus aureus [3]): 1 µg/mL (≈ 2.78 µM) | MIC [4]: 2 µg/mL (≈ 5.56 µM) | MIC (Escherichia coli [5]): > 64 µg/mL | MIC (Escherichia coli [6]): 64 µg/mL (≈ 178 µM)

CCCC[C@H](CN(O)C=O)C(=O)N1CC=C[C@H]1C(=O)NC1CC1
MIC (Staphylococcus aureus [1]): 64 µg/mL (≈ 198 µM) | MIC (Staphylococcus aureus [2]): 32 µg/mL (≈ 99 µM) | MIC (Staphylococcus aureus [3]): 2 µg/mL (≈ 6.18 µM) | MIC [4]: 4 µg/mL (≈ 12.4 µM) | MIC (Escherichia coli [5]): 64 µg/mL (≈ 198 µM) | MIC (Escherichia coli [6]): 32 µg/mL (≈ 99 µM)

Cc1cnc(NC(=O)[C@@H]2C[C@H](C)CN2C(=O)[C@H](CC2CCCC2)CN(O)C=O)s1
MIC (Staphylococcus aureus [1]): 1 µg/mL (≈ 2.37 µM) | MIC (Staphylococcus aureus [2]): 0.5 µg/mL (≈ 1.18 µM) | MIC (Staphylococcus aureus [3]): 1 µg/mL (≈ 2.37 µM) | MIC [7]: 2 µg/mL (≈ 4.73 µM) | MIC [8]: 0.25 µg/mL (≈ 0.592 µM) | MIC (Enterococcus faecalis): 4 µg/mL (≈ 9.47 µM) | MIC (Moraxella catarrhalis): 0.5 µg/mL (≈ 1.18 µM) | MIC (Streptococcus pneumoniae): 0.03 µg/mL (≈ 0.071 µM)

O=CN(O)C[C@@H](CC1CCCC1)C(=O)N1C[C@@H](F)C[C@H]1C(=O)Nc1ccc(F)c[n+]1[O-]
MIC (Staphylococcus aureus [1]): 2 µg/mL (≈ 4.54 µM) | MIC (Staphylococcus aureus [2]): 0.5 µg/mL (≈ 1.14 µM) | MIC (Staphylococcus aureus [3]): 2 µg/mL (≈ 4.54 µM) | MIC [7]: 4 µg/mL (≈ 9.08 µM) | MIC [8]: 0.25 µg/mL (≈ 0.568 µM) | MIC (Enterococcus faecalis): 8 µg/mL (≈ 18.2 µM) | MIC (Moraxella catarrhalis): 0.25 µg/mL (≈ 0.568 µM) | MIC (Streptococcus pneumoniae): 0.03 µg/mL (≈ 0.0681 µM)

CCCC[C@H](CN(O)C=O)C(=O)N1C[C@@H](F)C[C@H]1C(=O)Nc1ccc(F)c[n+]1[O-]
MIC (Staphylococcus aureus [1]): 4 µg/mL (≈ 9.65 µM) | MIC (Staphylococcus aureus [2]): 4 µg/mL (≈ 9.65 µM) | MIC (Staphylococcus aureus [3]): 4 µg/mL (≈ 9.65 µM) | MIC [7]: 16 µg/mL (≈ 38.6 µM) | MIC [8]: 4 µg/mL (≈ 9.65 µM) | MIC (Enterococcus faecalis): > 16 µg/mL | MIC (Moraxella catarrhalis): 0.25 µg/mL (≈ 0.603 µM) | MIC (Streptococcus pneumoniae): 0.06 µg/mL (≈ 0.145 µM)

CCCC[C@H](CN(O)C=O)C(=O)N1CC=C[C@H]1C(=O)Nc1ccccn1
MIC (Staphylococcus aureus [1]): 0.125 µg/mL (≈ 0.347 µM) | MIC (Staphylococcus aureus [2]): 1 µg/mL (≈ 2.77 µM) | MIC (Staphylococcus aureus [3]): 0.125 µg/mL (≈ 0.347 µM) | MIC [4]: 0.5 µg/mL (≈ 1.39 µM) | MIC (Escherichia coli [5]): > 64 µg/mL | MIC (Escherichia coli [6]): 32 µg/mL (≈ 88.8 µM)

Cc1cnc(NC(=O)[C@@H]2C[C@H]3CCCC[C@@H]3N2C(=O)[C@H](CC2CCCC2)CN(O)C=O)s1
MIC (Staphylococcus aureus [1]): 4 µg/mL (≈ 8.65 µM) | MIC (Staphylococcus aureus [2]): 4 µg/mL (≈ 8.65 µM) | MIC (Staphylococcus aureus [3]): 4 µg/mL (≈ 8.65 µM) | MIC [7]: 8 µg/mL (≈ 17.3 µM) | MIC [8]: 0.5 µg/mL (≈ 1.08 µM) | MIC (Enterococcus faecalis): > 16 µg/mL | MIC (Moraxella catarrhalis): 0.5 µg/mL (≈ 1.08 µM) | MIC (Streptococcus pneumoniae): 0.03 µg/mL (≈ 0.0648 µM)

CCCC[C@H](CN(O)C=O)C(=O)N1CC=C[C@H]1C(=O)Nc1ccccc1Cl
MIC (Staphylococcus aureus [1]): 0.5 µg/mL (≈ 1.27 µM) | MIC (Staphylococcus aureus [2]): 2 µg/mL (≈ 5.08 µM) | MIC (Staphylococcus aureus [3]): 0.25 µg/mL (≈ 0.635 µM) | MIC [4]: 1 µg/mL (≈ 2.54 µM) | MIC (Escherichia coli [5]): > 64 µg/mL | MIC (Escherichia coli [6]): 64 µg/mL (≈ 162 µM)

CCCC[C@H](CN(O)C=O)C(=O)N1[C@H](C(=O)Nc2ncc(C)s2)C[C@H]2CCCC[C@@H]21
MIC (Staphylococcus aureus [1]): 8 µg/mL (≈ 18.3 µM) | MIC (Staphylococcus aureus [2]): 8 µg/mL (≈ 18.3 µM) | MIC (Staphylococcus aureus [3]): 8 µg/mL (≈ 18.3 µM) | MIC [7]: 16 µg/mL (≈ 36.6 µM) | MIC [8]: 0.5 µg/mL (≈ 1.15 µM) | MIC (Enterococcus faecalis): > 16 µg/mL | MIC (Moraxella catarrhalis): 0.03 µg/mL (≈ 0.0687 µM) | MIC (Streptococcus pneumoniae): 0.03 µg/mL (≈ 0.0687 µM)

O=C(O)c1cn(C2CC2)c2cc(N3CCNCC3)c(F)cc2c1=O [CIPROFLOXACIN]
MIC (Staphylococcus aureus [1]): 0.5 µg/mL (≈ 1.51 µM) | MIC (Staphylococcus aureus [2]): 0.5 µg/mL (≈ 1.51 µM) | MIC (Staphylococcus aureus [3]): 1 µg/mL (≈ 3.02 µM) | MIC [4]: 0.25 µg/mL (≈ 0.754 µM) | MIC (Escherichia coli [5]): < 0.0312 µg/mL | MIC (Escherichia coli [6]): < 0.0312 µg/mL

CCCC[C@H](CN(O)C=O)C(=O)N1CC=C[C@H]1C(=O)Nc1cccc(Br)c1
MIC (Staphylococcus aureus [1]): 8 µg/mL (≈ 18.3 µM) | MIC (Staphylococcus aureus [2]): 1 µg/mL (≈ 2.28 µM) | MIC (Staphylococcus aureus [3]): 0.125 µg/mL (≈ 0.285 µM) | MIC [4]: 1 µg/mL (≈ 2.28 µM) | MIC (Escherichia coli [5]): 64 µg/mL (≈ 146 µM) | MIC (Escherichia coli [6]): 16 µg/mL (≈ 36.5 µM)
